Sampled rows, rich in hits. Any-hit rate of the full collection: about 6.3%.
PostGolgi yeast: growth inhibition of a yeast mutant, post-Golgi transport screen. post-Golgi transport phenotypic cell assay. inhibition, % at 10 µM. 0.9% of 98,000 active. AID 739;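 note: yeast cells grown in 1536-well plates; yeast grown about 18 h at 30C before absorbance read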
Ecoli tolC: E. coli tolC mutant growth inhibition; E. coli BW25113 tolC mutant growth, OD615; growth inhibition, % at 10 µM (by protocol); 2.2% of 65,000 active; AID 573;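 active = growth inhibition at or above a cutoff equal to the mean over every tested compound plus 3 SD, cut at about 60% in these data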;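 note: growth measured after 20 h incubation at 37 °C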
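Test system: E. coli BW25113 ΔtolC::kan bacteria | Medium: Kanamycin-containing LB broth (50 µg/mL) | Dosing: One dose of 10 µM final | Times: 20 h incubation with compound, 37 °C | Detection: Optical density read at 615 nm | Read-out basis: Percent growth inhibition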
E coli WT exp: growth inhibitors of E. coli BW25113 wild type; growth inhibition, % at 100 µM; OD600 absorbance; AID 710; 0.15% of 98,000 active;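 active = growth inhibition above about 50% at one test dose, limit read from the data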;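 note: growth measured after 20 h incubation at 37 °C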
PostGolgi ctrl: yeast control strain growth, post-Golgi counter-screen | efflux-deficient yeast background strain, growth absorbance A615, 16 h | 5% of 98,000 active | AID 738 | inhibition, % at 10 µM
Numbers without * were called inactive. Cut-off read from the data, not from the text of the source, unless noted: active = inhibition above about 30%; inactive = the rest.

`CC(C)(C)C(=O)C(Cc1ccccc1)n1cncn1` (stereo unspecified) gave PostGolgi yeast 51.1*, E coli WT exp -2.0 and PostGolgi ctrl 45.4*.
For c1ccc(Nc2nc(N3CCCCC3)nc(N3CCCCC3)n2)cc1 the results were PostGolgi yeast -3.8, E coli WT exp -19.0 and PostGolgi ctrl 52.6*.
CC1=CC(C)(C)N2C(=O)C3(C(C#N)=C(N)OC4=C3C(=O)CC(C)(C)C4)c3cccc1c32 (stereo unspecified) was read as PostGolgi yeast 2.0, Ecoli tolC -15.6, E coli WT exp -12.0 and PostGolgi ctrl 7.6.
Screening COC(=O)c1cc(C(=O)OC)cc(N2C(=O)CN=C2Nc2nc(C)cc(C)n2)c1 returned PostGolgi yeast 6.3, Ecoli tolC -9.3, E coli WT exp -5.0 and PostGolgi ctrl -0.3.
`Nc1nc(CN2CCN(c3ccccn3)CC2)nc(Nc2ccc(Cl)cc2)n1` gave PostGolgi yeast 14.8, Ecoli tolC 47.7, E coli WT exp 16.0 and PostGolgi ctrl 3.5.
Screening c1ccc(CC2CCN(Cc3nc(-c4ccccc4)no3)CC2)cc1 returned PostGolgi yeast 4.3, Ecoli tolC 69.9*, E coli WT exp 2.0 and PostGolgi ctrl 21.7.
Screening CC(C)Cn1c(-c2ccccc2F)n[nH]c1=S returned PostGolgi yeast 8.5, Ecoli tolC 5.9, E coli WT exp 9.0 and PostGolgi ctrl 33.0*.
For CC(=O)N1CCC(N(C(=O)Nc2c(F)cccc2F)C(C)C)CC1 the results were PostGolgi yeast -13.9, E coli WT exp -4.0 and PostGolgi ctrl 4.4.
For Cc1cccc(N2CCN(C(=O)C(C)C)CC2)c1C the results were PostGolgi yeast 90.9*, E coli WT exp 0.0 and PostGolgi ctrl 85.4*.
CCCCCC(=O)Nc1ccccc1N1CCN(c2ccccc2)CC1 was read as PostGolgi yeast 16.8, Ecoli tolC 68.0*, E coli WT exp -3.0 and PostGolgi ctrl -4.5.
Cc1cc([N+](=O)[O-])ccc1NC(=S)NC(=O)C(c1ccccc1)c1ccccc1 was read as PostGolgi yeast 7.4, E coli WT exp -16.0 and PostGolgi ctrl 45.8*.
NS(=O)(=O)c1ccc(NC(=O)COC(=O)CCNC(=O)NC23CC4CC(CC(C4)C2)C3)cc1 was read as PostGolgi yeast -0.6, Ecoli tolC 13.9, E coli WT exp 0.0 and PostGolgi ctrl 7.8.
`O=C(Cn1nnc(-c2ccc(Cl)cc2)n1)NCC1CCCCC1` gave PostGolgi yeast -3.6, Ecoli tolC -2.3, E coli WT exp 0.0 and PostGolgi ctrl 4.7.
Screening CC(C)C(OC(=O)c1cc2occc2n1C)C(=O)NCc1ccc2c(c1)OCO2 (stereo unspecified) returned PostGolgi yeast 0.9, Ecoli tolC 0.6, E coli WT exp -13.0 and PostGolgi ctrl 48.4*.
O=C(c1ccccc1[N+](=O)[O-])N1CCC(Cc2ccccc2)CC1 was read as PostGolgi yeast -1.0, E coli WT exp 6.0 and PostGolgi ctrl 4.0.
`N#Cc1c(Cl)c(Cl)c2nnc(-c3ccc(Br)cc3)n2c1Cl` gave PostGolgi yeast -1.2, E coli WT exp 6.0 and PostGolgi ctrl -2.3.
Cc1cc([N+](=O)[O-])ccc1NCc1ccccc1 was read as PostGolgi yeast -5.4, E coli WT exp 6.0 and PostGolgi ctrl 11.3.
For CC(=O)NC1=C(C#N)C(c2ccccc2)c2c(ccc3ccccc23)O1 (stereo unspecified) the results were PostGolgi yeast -7.6, E coli WT exp -16.0 and PostGolgi ctrl 23.8.
`COc1cc([N+](=O)[O-])cc(CN2CCCCC2)c1O` gave PostGolgi yeast -2.0, E coli WT exp 2.0 and PostGolgi ctrl 18.6.
NC(=O)c1c(NC(=O)c2cccs2)sc2c1CCCCCC2 was read as PostGolgi yeast 9.9, Ecoli tolC 29.8, E coli WT exp -6.0 and PostGolgi ctrl 68.1*.
Cc1cc2cc(CNC(=O)c3ccc(S(=O)(=O)N4CCOCC4)cc3)ccc2n1C was read as PostGolgi yeast 4.7, E coli WT exp -10.0 and PostGolgi ctrl 17.0.
Screening Cc1cc([N+](=O)[O-])nn1Cc1ccccc1F returned PostGolgi yeast -0.3, E coli WT exp 11.0 and PostGolgi ctrl 0.6.
CCOC(=O)N1CCC(NC(=O)c2cc3ccccn3n2)CC1 was read as PostGolgi yeast 3.4, Ecoli tolC -13.6, E coli WT exp 10.0 and PostGolgi ctrl -0.7.
For Clc1ccc(OCCn2c(-c3ccco3)nc3ccccc32)cc1 the results were PostGolgi yeast -2.9, E coli WT exp -9.0 and PostGolgi ctrl 53.2*.
For c1ccc(OCCn2cnc3ccccc32)cc1 the results were PostGolgi yeast 11.6, Ecoli tolC 18.4, E coli WT exp 9.0 and PostGolgi ctrl 33.6*.
For Cc1noc(C)c1COc1ccc(C(=O)OCC(=O)Nc2ccc3c(c2)OCO3)cc1 the results were PostGolgi yeast 2.4, E coli WT exp -9.0 and PostGolgi ctrl -2.6.
COc1ccc(CCNc2oc(COc3ccccc3F)nc2C#N)cc1 was read as PostGolgi yeast 2.1, Ecoli tolC 88.5*, E coli WT exp -6.0 and PostGolgi ctrl 15.5.
CCN(Cc1ccccc1)C(=O)c1cc2c(=O)oc3ccc(C)cc3c2s1 was read as PostGolgi yeast 5.3, E coli WT exp -22.0 and PostGolgi ctrl 47.0*.
For Cc1cccc2cc(CN(Cc3ccccc3)C(=O)c3cccc(F)c3)c(Cl)nc12 the results were PostGolgi yeast -4.3, E coli WT exp -17.0 and PostGolgi ctrl 20.9.
CC1CCN(C(=O)Cn2c(=O)n(CCc3ccccc3)c(=O)c3ccccc32)CC1 was read as PostGolgi yeast 20.9, Ecoli tolC 0.0, E coli WT exp -3.0 and PostGolgi ctrl 43.4*.
`O=C(C1CCN(S(=O)(=O)N2CCOCC2)CC1)N1CCN(c2ccccc2)CC1` gave PostGolgi yeast -4.7, Ecoli tolC -11.2, E coli WT exp -3.0 and PostGolgi ctrl -1.6.
O=C(Nc1nccs1)c1cccc(S(=O)(=O)N2CCOCC2)c1 was read as PostGolgi yeast -4.8, Ecoli tolC 5.2, E coli WT exp 9.0 and PostGolgi ctrl -3.8.
`CCOC(=O)c1cc(-c2ccncc2)nc2c1c(C)nn2C` gave PostGolgi yeast -6.3, Ecoli tolC 6.9, E coli WT exp 0.0 and PostGolgi ctrl 12.3.
For Cc1ccnc(NCn2nnc3ccccc32)c1 the results were PostGolgi yeast -18.6, E coli WT exp 1.0 and PostGolgi ctrl 8.1.
`N#Cc1c(N)nc(SCC(=O)OCc2ccccc2)c(C#N)c1-c1ccco1` gave PostGolgi yeast 10.0, Ecoli tolC 11.6, E coli WT exp 1.0 and PostGolgi ctrl 6.0.
CC(C)CCNc1nc2c(c(=O)n(Cc3cccc(F)c3)c(=O)n2C)n1C was read as PostGolgi yeast 0.2, Ecoli tolC 41.6, E coli WT exp 9.0 and PostGolgi ctrl 40.6*.
For COc1cc(C)nc(N(Cc2ccccc2)S(=O)(=O)c2ccccc2)n1 the results were PostGolgi yeast -0.6, Ecoli tolC 54.6, E coli WT exp -15.0 and PostGolgi ctrl 32.9*.
Screening c1ccc(Nc2nc(N3CCCCC3)nc(N3CCNCC3)n2)cc1 returned PostGolgi yeast 0.8, Ecoli tolC -2.9, E coli WT exp 32.0 and PostGolgi ctrl 14.6.
For CCOc1cc(CNCCO)cc(Br)c1OCc1ccc(Cl)cc1Cl the results were PostGolgi yeast 27.0, E coli WT exp 80.0* and PostGolgi ctrl 90.0*.
